Source: ChEMBL document CHEMBL1828597, “Tyrosyl-tRNA synthetase inhibitors as antibacterial agents: synthesis, molecular docking and structure-activity relationship analysis of 3-aryl-4-arylaminofuran-2(5H)-ones” (Eur J Med Chem, 2011)
In brackets after ≈: the same amount, converted by molar mass.

Experiments:
Bacillus subtilis = assay: Antibacterial activity against Bacillus subtilis ATCC 6633 after 24 hrs by MTT assay; type: functional; conditions: ATCC 6633, 24 h
Outline: (§1)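 LB medium, inocula of about 10⁵ cfu/mL in 96-well plates against serially diluted compounds (DMSO stock diluted in 50% v/v DMSO/PBS), 37 °C for 24 h. Read-out: PBS containing 2 mg/mL MTT added for 4–5 h at room temperature, wells emptied, solubilizer added for 12 h at room temperature, then OD at 550 nm. MIC₅₀ from this colorimetric read.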

Candida albicans = assay: Antifungal activity against Candida albicans ATCC 10231 after 48 hrs by MTT assay; conditions: ATCC 10231, 48 h
Escherichia coli = assay: Antibacterial activity against Escherichia coli ATCC 35218 after 24 hrs by MTT assay; type: functional; conditions: ATCC 35218, 24 h; outline: as §1
Staphylococcus aureus = assay: Antibacterial activity against Staphylococcus aureus ATCC 25923 after 24 hrs by MTT assay; type: functional; conditions: ATCC 25923, 24 h; outline: as §1
[1] = Inhibition of Staphylococcus aureus TyrRS assessed as inhibition of [3H]tyrosine incorporation after 10 mins by liquid scintillation counting

| Structure (SMILES) | MIC50 (Bacillus subtilis) [µg/mL] | MIC50 (Candida albicans) [µg/mL] | MIC50 (Escherichia coli) [µg/mL] | MIC50 (Staphylococcus aureus) [µg/mL] | IC50 [1] [µM] |
| --- | --- | --- | --- | --- | --- |
| O=C1OCC(Nc2ccccc2Cl)=C1c1ccccc1 | > 50 | > 50 | > 50 | > 50 | 89.9 |
| O=C1OCC(Nc2cccc(Cl)c2)=C1c1ccccc1 | > 50 | 41.8 (≈ 146 µM) | > 50 | 32.1 (≈ 112 µM) | 20.8 |
| O=C1OCC(Nc2ccccc2[N+](=O)[O-])=C1c1ccccc1 | > 50 | > 50 | > 50 | > 50 | > 100 |
| O=C1OCC(Nc2cccc([N+](=O)[O-])c2)=C1c1ccccc1 | > 50 | > 50 | > 50 | > 50 | 44.6 |
| O=C1OCC(Nc2cc(Br)cc(Br)c2)=C1c1ccc(F)cc1 | 38.6 (≈ 90.4 µM) | 28.6 (≈ 67 µM) | > 50 | 10.2 (≈ 23.9 µM) | 9.2 |
| O=C1OCC(Nc2cccc(Cl)c2)=C1c1ccc(Cl)cc1 | 10.9 (≈ 34 µM) | 9.7 (≈ 30.3 µM) | > 50 | 3.3 (≈ 10.3 µM) | 2.4 |
| O=C1OCC(Nc2ccccc2)=C1c1ccc(Br)cc1 | 41.7 (≈ 126 µM) | 37.5 (≈ 114 µM) | > 50 | 27.8 (≈ 84.2 µM) | 16.6 |
| O=C1OCC(Nc2ccccn2)=C1c1ccc(Br)cc1 | > 50 | > 50 | > 50 | 39 (≈ 118 µM) | 25.6 |
| CN(C1=C(c2ccc(Br)cc2)C(=O)OC1)c1ccccc1 | > 50 | > 50 | > 50 | 45.8 (≈ 133 µM) | 29.4 |
| O=C1OCC(Nc2ccccc2Cl)=C1c1ccc(Br)cc1 | > 50 | 49.3 (≈ 135 µM) | > 50 | 34.6 (≈ 94.9 µM) | 21 |
| O=C1OCC(Nc2cccc(Cl)c2)=C1c1ccc(Br)cc1 | 11.3 (≈ 31 µM) | 9 (≈ 24.7 µM) | > 50 | 2.5 (≈ 6.86 µM) | 1.7 |
| O=C1OCC(Nc2ccc(Cl)cc2)=C1c1ccc(Br)cc1 | > 50 | 25.7 (≈ 70.5 µM) | > 50 | 12.6 (≈ 34.6 µM) | 15.2 |
| O=C1OCC(Nc2ccc(Br)cc2)=C1c1ccc(Br)cc1 | > 50 | 41.8 (≈ 102 µM) | > 50 | 23.1 (≈ 56.5 µM) | 11.4 |
| O=C1OCC(Nc2ccccc2[N+](=O)[O-])=C1c1ccc(Br)cc1 | > 50 | > 50 | > 50 | > 50 | 67.3 |
| O=C1OCC(Nc2cccc([N+](=O)[O-])c2)=C1c1ccc(Br)cc1 | 28.6 (≈ 76.2 µM) | 26.3 (≈ 70.1 µM) | > 50 | 10.8 (≈ 28.8 µM) | 10.3 |
| O=C1OCC(Nc2ccc([N+](=O)[O-])cc2)=C1c1ccc(Br)cc1 | > 50 | > 50 | > 50 | > 50 | 63.3 |
| O=C1OCC(Nc2cccc(O)c2)=C1c1ccc(Br)cc1 | > 50 | > 50 | > 50 | 25.2 (≈ 72.8 µM) | 15.4 |
| O=C1OCC(Nc2ccc(O)cc2)=C1c1ccc(Br)cc1 | > 50 | > 50 | > 50 | > 50 | 85.2 |
| COc1ccccc1NC1=C(c2ccc(Br)cc2)C(=O)OC1 | > 50 | > 50 | > 50 | > 50 | 36.8 |

| Structure (SMILES) | MIC50 (Bacillus subtilis) [µg/mL] | MIC50 (Candida albicans) [µg/mL] | MIC50 (Escherichia coli) [µg/mL] | MIC50 (Staphylococcus aureus) [µg/mL] | IC50 [1] [µM] |
| --- | --- | --- | --- | --- | --- |
| COc1ccc(NC2=C(c3ccc(Br)cc3)C(=O)OC2)cc1 | > 50 | > 50 | > 50 | > 50 | 97.6 |
| Cc1ccc(NC2=C(c3ccc(Br)cc3)C(=O)OC2)cc1 | > 50 | > 50 | > 50 | > 50 | > 100 |
| O=C1OCC(Nc2cc(F)cc(F)c2)=C1c1ccc(Br)cc1 | 19.4 (≈ 53 µM) | 21.7 (≈ 59.3 µM) | > 50 | 7.1 (≈ 19.4 µM) | 6.3 |
| O=C1OCC(Nc2cc(Cl)cc(Cl)c2)=C1c1ccc(Br)cc1 | 2.2 (≈ 5.51 µM) | 5.8 (≈ 14.5 µM) | > 50 | 0.42 (≈ 1.05 µM) | 0.39 |
| O=C1OCC(Nc2cc(Br)cc(Br)c2)=C1c1ccc(Br)cc1 | > 50 | 49.2 (≈ 101 µM) | > 50 | 23.5 (≈ 48.2 µM) | 13.6 |
| COc1cc(NC2=C(c3ccc(Br)cc3)C(=O)OC2)cc(OC)c1 | > 50 | > 50 | > 50 | > 50 | 17.5 |
| O=C1OCC(Nc2ccccc2Cl)=C1c1cccc(Cl)c1 | 47.5 (≈ 148 µM) | 46.8 (≈ 146 µM) | > 50 | 21.5 (≈ 67.2 µM) | 15.7 |
| O=C1OCC(Nc2cccc(Cl)c2)=C1c1cccc(Cl)c1 | 11.7 (≈ 36.5 µM) | 12.2 (≈ 38.1 µM) | > 50 | 4.6 (≈ 14.4 µM) | 4.3 |
| O=C1OCC(Nc2ccccc2[N+](=O)[O-])=C1c1cccc(Cl)c1 | > 50 | > 50 | > 50 | > 50 | 49.7 |
| COc1ccccc1NC1=C(c2cccc(Cl)c2)C(=O)OC1 | > 50 | > 50 | > 50 | 49.4 (≈ 156 µM) | 32.5 |
| O=C1OCC(Nc2cc(Cl)cc(Cl)c2)=C1c1cccc(Cl)c1 | 13.4 (≈ 37.8 µM) | 10.1 (≈ 28.5 µM) | > 50 | 2.9 (≈ 8.18 µM) | 2.9 |
| O=C1OCC(Nc2ccc(Br)cc2)=C1c1cccc(Br)c1 | 31.6 (≈ 77.2 µM) | 18.7 (≈ 45.7 µM) | > 50 | 6.5 (≈ 15.9 µM) | 5.4 |
| O=C1OCC(Nc2cc(Cl)cc(Cl)c2)=C1c1cccc(Br)c1 | 1.2 (≈ 3.01 µM) | 5.4 (≈ 13.5 µM) | > 50 | 0.06 (≈ 0.15 µM) | 0.09 |
| O=C1OCC(Nc2cc(Br)cc(Br)c2)=C1c1cccc(Br)c1 | 8.8 (≈ 18 µM) | 8.5 (≈ 17.4 µM) | > 50 | 2.3 (≈ 4.71 µM) | 1.9 |
| COc1ccc(C2=C(Nc3cc(Cl)cc(Cl)c3)COC2=O)cc1 | 9.6 (≈ 27.4 µM) | 7.2 (≈ 20.6 µM) | > 50 | 1.8 (≈ 5.14 µM) | 1.6 |
| O=C1OCC(Nc2cc(Cl)cc(Cl)c2)=C1c1ccc(O)cc1 | 9.8 (≈ 29.2 µM) | 10.2 (≈ 30.3 µM) | > 50 | 2.9 (≈ 8.63 µM) | 3.5 |
| NC[C@H]1O[C@H](O[C@H]2[C@H](O)[C@@H](O[C@H]3O[C@H](CO)[C@@H](O)[C@H](N)[C@H]3O)[C@H](N)C[C@@H]2N)[C@H](O)[C@@H](O)[C@@H]1O [KANAMYCIN] | 0.42 (≈ 0.867 µM) | – | – | 1.1 (≈ 2.27 µM) | – |
| CC(=O)N1CCN(c2ccc(OCC3COC(Cn4ccnc4)(c4ccc(Cl)cc4Cl)O3)cc2)CC1 (centres undefined) [KETOCONAZOLE] | – | 4.1 (≈ 7.71 µM) | – | – | – |
| CC1(C)S[C@@H]2[C@H](NC(=O)Cc3ccccc3)C(=O)N2[C@H]1C(=O)O [PENICILLIN G] | – | – | 2 (≈ 5.98 µM) | – | – |
